Test results published in ChEMBL document CHEMBL3352723, “6-(Hetero)Arylpurine nucleotides as inhibitors of the oncogenic target DNPH1: synthesis, structural studies and cytotoxic activities” (Eur J Med Chem, 2014).
The source made the active and inactive calls. No cut-off for these calls is given here.

Assays:
[1] = Cytotoxicity against human HCT15 cells at 10 uM after 72 hrs by MTT assay; conditions: HCT-15, 72 h, read-out: INH
[2] = Cytotoxicity against human HCT116 cells at 10 uM after 72 hrs by MTT assay; conditions: HCT-116, 72 h, read-out: INH
[3] = Cytotoxicity against human HL60 cells after 72 hrs by MTT assay; conditions: HL-60, 72 h
[4] = Cytotoxicity against human PC3 cells at 10 uM after 72 hrs by MTT assay; conditions: PC-3, 72 h, read-out: INH
MCF7 = test: Cytotoxicity against human MCF7 cells at 10 uM after 72 hrs by MTT assay; conditions: MCF7, 72 h, read-out: INH
[5] = Cytotoxicity against human HL60 cells at 10 uM after 72 hrs by MTT assay; conditions: HL-60, 72 h, read-out: INH
[6] = Cytotoxicity against human HCT15 cells after 72 hrs by MTT assay; conditions: HCT-15, 72 h
[7] = Cytotoxicity against human HCT116 cells after 72 hrs by MTT assay; format: functional, cell-based; conditions: HCT-116, 72 h
Method in brief: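 Cells grown in RPMI 1640 with L-glutamine, 10% FCS, penicillin/streptomycin and fungizone at 37 °C under 5% CO2. Seeding was 2000 cells/well for HCT116 and HL60 and 600 for HCT15; compounds added after 24 h in DMSO (1% final). Viable cells read at 490 nm with MTS reagent.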

HL-60 = conditions: Homo sapiens, 10 uM
HCT-116 = conditions: Homo sapiens, 10 uM
PC-3 = conditions: Homo sapiens, 10 uM
HCT-15 = conditions: Homo sapiens, 10 uM

| Structure (SMILES) | inhibition at 10 µM [1] [%] | inhibition at 10 µM [2] [%] | IC50 [3] [µM] | inhibition at 10 µM [4] [%] | inhibition at 10 µM (MCF7) [%] | inhibition at 10 µM [5] [%] | IC50 [6] [µM] | IC50 [7] [µM] | inhibition (HL-60) | inhibition (HCT-116) | inhibition (PC-3) | inhibition (HCT-15) |
| --- | --- | --- | --- | --- | --- | --- | --- | --- | --- | --- | --- | --- |
| O=P(O)(O)OC[C@H]1O[C@@H](n2cnc3c(-c4cccc(Br)c4)ncnc32)[C@H](O)[C@@H]1O | > 90 | > 90 | 3.9 | > 90 | > 90 | > 90 | 0.6 | – | – | – | – | – |
| O=P(O)(O)OC[C@H]1O[C@@H](n2cnc3c(NCc4ccccc4)ncnc32)[C@H](O)[C@@H]1O | – | – | 5 | – | – | – | 0.8 | 7.7 | – | – | – | – |
| O=P(O)(O)OC[C@H]1O[C@@H](n2cnc3c(-c4ccoc4)ncnc32)[C@H](O)[C@@H]1O | > 90 | > 90 | 15.4 | > 90 | > 90 | > 90 | 1.3 | 5.5 | – | – | – | – |
| O=P(O)(O)OC[C@H]1O[C@@H](n2cnc3c(-c4ccc(O)cc4)ncnc32)[C@H](O)[C@@H]1O | > 90 | > 90 | 0.5 | > 90 | > 90 | > 90 | 0.3 | 4.1 | – | – | – | – |
| O=P(O)(O)OC[C@H]1O[C@@H](n2cnc3c(-c4ccccc4)ncnc32)[C@H](O)[C@@H]1O | > 90 | > 90 | 1.7 | > 90 | > 90 | > 90 | 0.7 | 3.2 | – | – | – | – |
| O=P(O)(O)OC[C@H]1O[C@@H](n2cnc3c(-c4cccc(-c5cccc6c5sc5ccccc56)c4)ncnc32)[C@H](O)[C@@H]1O | – | – | – | – | > 90 | – | – | – | inactive | inactive | inactive | inactive |
| O=C(O)c1ccc(-c2cccc(-c3ncnc4c3ncn4[C@@H]3O[C@H](COP(=O)(O)O)[C@@H](O)[C@H]3O)c2)cc1 | – | – | – | – | > 90 | – | – | – | inactive | inactive | inactive | inactive |
| O=P(O)(O)OC[C@H]1O[C@@H](n2cnc3c(-c4ccc5cc[nH]c5c4)ncnc32)[C@H](O)[C@@H]1O | > 90 | > 90 | 0.5 | > 90 | > 90 | > 90 | 1.4 | > 80 | – | – | – | – |
| O=P(O)(O)OC[C@H]1O[C@@H](n2cnc3c(-c4ccc(Cl)s4)ncnc32)[C@H](O)[C@@H]1O | > 90 | > 90 | 6.5 | > 90 | > 90 | > 90 | 1 | – | – | – | – | – |
